{
  "source": "ChEMBL document CHEMBL1156129",
  "about": "“Synthesis, structure-activity relationships, and characterization of novel nonsteroidal and selective androgen receptor modulators” (J Med Chem, 2009)",
  "key": {"[1]": {"experiment": "Plasma concentration in Sprague-Dawley rat at 10 mg/kg, po after 360 mins", "assay_type": "ADME, organism-based", "set-up": "dose 10 mg/kg, route oral"}, "[2]": {"experiment": "AUC (8 hrs) in Sprague-Dawley rat at 10 mg/kg, po", "assay_type": "ADME, organism-based", "set-up": "time < 8 hr, dose 10 mg/kg, route oral", "settings": "plasma"}, "[3]": {"experiment": "Cmax in Sprague-Dawley rat at 1 mg/kg, iv", "assay_type": "ADME, organism-based", "set-up": "dose 1 mg/kg, route intravenous", "settings": "in vivo"}, "[4]": {"experiment": "Half life in Sprague-Dawley rat at 1 mg/kg, iv", "assay_type": "ADME, organism-based", "set-up": "dose 1 mg/kg, route intravenous", "settings": "in vivo"}, "[5]": {"experiment": "AUC (0 to infinity) in Beagle dog at 1 mg/kg, iv", "assay_type": "ADME, organism-based, Canis lupus familiaris", "set-up": "dose 1 mg/kg, route intravenous, time infinity", "settings": "plasma"}, "[6]": {"experiment": "AUC (0 to infinity) in Beagle […] at 10 mg/kg, po", "assay_type": "ADME, organism-based, Canis lupus familiaris", "set-up": "time infinity, dose 10 mg/kg, route oral", "settings": "plasma"}, "[7]": {"experiment": "Plasma concentration in Beagle dog at 1 mg/kg, iv after 0.08 hrs", "assay_type": "ADME, organism-based, Canis lupus familiaris", "set-up": "dose 1 mg/kg, route intravenous"}, "[8]": {"experiment": "Plasma concentration in Beagle dog at 1 mg/kg, iv after 1 hrs", "assay_type": "ADME, organism-based, Canis lupus familiaris", "set-up": "dose 1 mg/kg, route intravenous"}, "[9]": {"experiment": "Plasma concentration in Beagle dog at 10 mg/kg, po after 2 hrs", "assay_type": "ADME, organism-based, Canis lupus familiaris", "set-up": "dose 10 mg/kg, route oral"}, "[10]": {"experiment": "Plasma concentration in Beagle dog at 10 mg/kg, po after 6 hrs", "assay_type": "ADME, organism-based, Canis lupus familiaris", "set-up": "dose 10 mg/kg, route oral"}, "[11]": {"test_system": "Rattus norvegicus", "experiment": "Anabolic effect in castrated rat levator ani muscle assessed as reversal of ORX-induced atrophy at 1 mg/kg/day sc using osmotic pump after 14 days", "assay_type": "functional", "settings": "route subcutaneous", "outline": "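Orchiectomized male rats received compound by subcutaneous osmotic pump for 14 days at 0.1-3 (mg/kg)/day. […] Levator ani and ventral prostate were weighed after 2 weeks and compared with sham-operated vehicle-treated controls, expressed as reversal of ORX-induced atrophy.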"}, "[12]": {"molecular_target": "T1, Androgen receptor (Mus musculus, UniProt P19091)", "T1 sequence (P19091 whole entry)": "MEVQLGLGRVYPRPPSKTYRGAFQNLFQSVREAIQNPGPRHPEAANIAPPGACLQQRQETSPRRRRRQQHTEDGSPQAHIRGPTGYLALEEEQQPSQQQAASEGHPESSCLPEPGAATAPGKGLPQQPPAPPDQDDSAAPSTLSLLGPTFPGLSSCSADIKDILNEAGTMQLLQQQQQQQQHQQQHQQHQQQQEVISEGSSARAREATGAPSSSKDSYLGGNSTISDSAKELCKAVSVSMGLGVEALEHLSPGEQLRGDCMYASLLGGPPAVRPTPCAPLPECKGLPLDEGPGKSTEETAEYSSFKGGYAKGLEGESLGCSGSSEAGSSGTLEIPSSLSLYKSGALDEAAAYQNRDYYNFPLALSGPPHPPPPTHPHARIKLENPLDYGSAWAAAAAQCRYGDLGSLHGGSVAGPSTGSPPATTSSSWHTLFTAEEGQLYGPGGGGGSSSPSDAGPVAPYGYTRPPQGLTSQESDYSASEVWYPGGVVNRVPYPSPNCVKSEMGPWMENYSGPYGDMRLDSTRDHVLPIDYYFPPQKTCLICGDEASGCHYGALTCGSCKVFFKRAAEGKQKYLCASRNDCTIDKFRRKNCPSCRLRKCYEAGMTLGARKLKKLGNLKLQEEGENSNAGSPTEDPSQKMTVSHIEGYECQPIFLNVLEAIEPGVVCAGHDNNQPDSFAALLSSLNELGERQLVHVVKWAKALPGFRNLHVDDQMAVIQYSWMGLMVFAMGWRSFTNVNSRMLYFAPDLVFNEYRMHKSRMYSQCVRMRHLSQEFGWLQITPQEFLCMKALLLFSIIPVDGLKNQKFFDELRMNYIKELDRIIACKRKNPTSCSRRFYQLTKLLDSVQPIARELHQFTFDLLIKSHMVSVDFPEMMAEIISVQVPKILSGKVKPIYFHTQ", "experiment": "Agonist activity at androgen receptor in mouse NIH3T3 cells transiently transfected with beta-galactosidase reporter gene assessed as cellular transformation by R-SAT assay"}, "[13]": {"experiment": "Agonist activity at androgen receptor LBD T877A mutant in mouse NIH3T3 cells transiently transfected with beta-galactosidase reporter gene assessed as cellular transformation by R-SAT assay relative to dihydrotestosterone", "assay_type": "functional", "outline": "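AR expression vector transiently co-transfected (Polyfect) with β-galactosidase and coactivators SRC1, DRIP205 and GRIP1 into NIH-3T3 fibroblasts at 60-70% confluency. ONPG substrate added, absorbance read at 420 nm. EC50 from a hyperbolic fit. Mean ± SEM of three or more independent experiments.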"}, "[14]": {"molecular_target": "T2, Androgen receptor (Homo sapiens, UniProt P10275)", "T2 sequence (P10275 whole entry)": "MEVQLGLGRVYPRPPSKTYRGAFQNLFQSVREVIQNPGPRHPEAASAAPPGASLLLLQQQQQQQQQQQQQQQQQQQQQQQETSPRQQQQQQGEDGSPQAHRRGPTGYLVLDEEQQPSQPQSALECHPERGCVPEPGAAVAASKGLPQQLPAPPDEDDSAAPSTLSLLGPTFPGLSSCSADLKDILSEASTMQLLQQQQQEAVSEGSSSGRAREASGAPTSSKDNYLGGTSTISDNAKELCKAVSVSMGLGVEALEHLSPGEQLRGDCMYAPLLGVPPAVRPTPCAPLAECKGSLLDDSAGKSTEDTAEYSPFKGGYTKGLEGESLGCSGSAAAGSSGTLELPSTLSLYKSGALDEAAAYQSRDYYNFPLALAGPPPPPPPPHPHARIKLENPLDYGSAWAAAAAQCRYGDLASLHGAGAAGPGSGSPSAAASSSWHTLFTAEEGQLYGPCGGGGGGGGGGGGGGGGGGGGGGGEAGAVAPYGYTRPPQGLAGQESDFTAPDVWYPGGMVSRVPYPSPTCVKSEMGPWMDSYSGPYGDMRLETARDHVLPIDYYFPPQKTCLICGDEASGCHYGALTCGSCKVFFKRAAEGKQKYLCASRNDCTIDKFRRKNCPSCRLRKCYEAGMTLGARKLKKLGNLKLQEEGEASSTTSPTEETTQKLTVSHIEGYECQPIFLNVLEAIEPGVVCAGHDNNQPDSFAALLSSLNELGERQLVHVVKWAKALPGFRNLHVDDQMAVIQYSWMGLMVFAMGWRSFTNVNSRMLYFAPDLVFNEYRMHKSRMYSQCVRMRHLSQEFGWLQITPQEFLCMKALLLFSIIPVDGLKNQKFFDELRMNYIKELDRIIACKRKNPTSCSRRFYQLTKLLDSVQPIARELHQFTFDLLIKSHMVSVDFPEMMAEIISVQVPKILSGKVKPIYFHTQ", "experiment": "Agonist activity at androgen receptor in human MDA-KB2 cells transfected with MMTV linked luciferase assessed as transcriptional activation by luciferase reporter gene assay"}, "[15]": {"experiment": "Plasma concentration in Sprague-Dawley rat at 1 mg/kg, iv after 1 min", "assay_type": "ADME, organism-based", "set-up": "dose 1 mg/kg, route intravenous"}, "[16]": {"experiment": "Plasma concentration in Sprague-Dawley rat at 1 mg/kg, iv after 360 mins", "assay_type": "ADME, organism-based", "set-up": "dose 1 mg/kg, route intravenous"}, "[17]": {"experiment": "Plasma concentration in Sprague-Dawley rat at 1 mg/kg, iv after 480 mins", "assay_type": "ADME, organism-based", "set-up": "dose 1 mg/kg, route intravenous"}, "[18]": {"experiment": "Plasma concentration in Sprague-Dawley rat at 10 mg/kg, po after 10 mins", "assay_type": "ADME, organism-based", "set-up": "dose 10 mg/kg, route oral"}, "[19]": {"test_system": "Rattus norvegicus", "experiment": "Androgenic effect in rat ORX model assessed as reversal of testosterone propionate-induced prostate weight treated at 10 mg/kg, po", "assay_type": "functional, organism-based", "set-up": "dose 10 mg/kg", "settings": "Prostate gland"}, "[20]": {"experiment": "Oral bioavailability in rat", "assay_type": "ADME, organism-based", "settings": "in vivo"}, "[21]": {"experiment": "Cmax in Beagle dog at 10 mg/kg, po", "assay_type": "ADME, organism-based, Canis lupus familiaris", "set-up": "dose 10 mg/kg, route oral", "settings": "in vivo"}},
  "note": "Activity calls are given as the source filed them. The rule behind the calls is not given here.",
  "data": [
    {"smiles": "Cc1c(N2[C@@H]3CC[C@H]2C[C@@](C)(O)C3)ccc(C#N)c1Cl", "values": [
      {"measurement": "concentration at 6 h", "setting": "[1]", "result": 350, "unit": "ng/mL"},
      {"measurement": "AUC at 8 h", "setting": "[2]", "result": 2370, "unit": "ng·h/mL"},
      {"measurement": "Cmax", "setting": "[3]", "result": 882, "unit": "ng/mL"},
      {"measurement": "half-life", "setting": "[4]", "result": 2.46, "unit": "h"},
      {"measurement": "AUC(0-inf)", "setting": "[5]", "result": 394, "unit": "ng·h/mL"},
      {"measurement": "AUC(0-inf)", "setting": "[6]", "result": 2210, "unit": "ng·h/mL"},
      {"measurement": "concentration at 0.08 h", "setting": "[7]", "result": 357, "unit": "ng/mL"},
      {"measurement": "concentration at 1 h", "setting": "[8]", "result": 89.3, "unit": "ng/mL"},
      {"measurement": "concentration at 2 h", "setting": "[9]", "result": 270, "unit": "ng/mL"},
      {"measurement": "concentration at 6 h", "setting": "[10]", "result": 104, "unit": "ng/mL"},
      {"measurement": "Activity", "setting": "[11]", "result": 67, "unit": "%"},
      {"measurement": "EC50", "setting": "[12]", "result": 1, "unit": "nM"},
      {"measurement": "Efficacy", "setting": "[13]", "result": 37, "unit": "%"},
      {"measurement": "EC50", "setting": "[14]", "result": 0.251, "unit": "nM"},
      {"measurement": "concentration at 1 min", "setting": "[15]", "result": 824, "unit": "ng/mL"},
      {"measurement": "concentration at 6 h", "setting": "[16]", "result": 23.5, "unit": "ng/mL"},
      {"measurement": "concentration at 8 h", "setting": "[17]", "result": 14.9, "unit": "ng/mL"},
      {"measurement": "concentration at 10 min", "setting": "[18]", "result": 148, "unit": "ng/mL"},
      {"measurement": "Activity", "setting": "[19]", "result": "Active"},
      {"measurement": "bioavailability", "setting": "[20]", "result": 38, "unit": "%"},
      {"measurement": "Cmax", "setting": "[21]", "result": 835, "unit": "ng/mL"}
    ]}
  ]
}
